From ChEMBL document CHEMBL1145382, “Novel ergopeptides as dual ligands for adenosine and dopamine receptors” (J Med Chem, 2007)
Active and inactive are the calls of the source. No cut-off for these calls is given here.

Biological target: T1, Adenosine receptor A1 (Homo sapiens) (UniProt P30542)
T1 sequence (whole entry): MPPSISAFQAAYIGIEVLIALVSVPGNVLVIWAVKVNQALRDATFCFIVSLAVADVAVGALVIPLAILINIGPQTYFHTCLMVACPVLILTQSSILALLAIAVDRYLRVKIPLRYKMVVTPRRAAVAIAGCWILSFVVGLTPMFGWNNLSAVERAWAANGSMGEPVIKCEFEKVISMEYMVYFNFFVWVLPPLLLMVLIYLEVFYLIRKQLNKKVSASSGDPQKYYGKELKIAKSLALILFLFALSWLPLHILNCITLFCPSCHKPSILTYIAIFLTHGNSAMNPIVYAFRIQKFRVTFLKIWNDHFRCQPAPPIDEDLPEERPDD
Assay: Displacement of [3H]R-PIA from adenosine A1 receptor in lamb striatum membrane at 50 uM after 1 hr
Assay type: cell membranes
Settings: Ovis aries, target entry is the homologue from another species
Outline: (§1)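 Single-concentration screen at 50 µM ergopeptide on lamb striatal membranes (0.5 mg protein/mL), 22 °C, 50 mM Tris-HCl pH 7.4. Radioligands: [3H]SCH 23390 1.2 nM (D1), [3H]YM 09151-2 0.9 nM (D2), [3H]R-PIA 2.2 nM (A1, with MgCl2 and ADA), [3H]CGS 21680 20.1 nM (A2A, with MgCl2 and ADA). Specific binding displaced, after filtration and scintillation counting.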

Structure (SMILES)	Activity [%]
CN1C[C@H](C(=O)N[C@@H](Cc2ccc([N+](=O)[O-])cc2)C(=O)N[C@@H](Cc2ccc(F)cc2)C(=O)N2CCCC(C(N)=O)C2)C=C2c3cccc4[nH]cc(c34)C[C@H]21 (stereo partly specified)	< 40
CC(C)[C@H](NC(=O)[C@@H]1C=C2c3cccc4[nH]cc(c34)C[C@H]2N(C)C1)C(=O)N[C@@H](Cc1ccc(F)cc1)C(=O)N1CCC[C@H]1C(N)=O	< 40
CN1C[C@H](C(=O)N[C@@H](Cc2ccc([N+](=O)[O-])cc2)C(=O)N[C@@H](CCC2CCCCC2)C(=O)N2CCCC(C(N)=O)C2)C=C2c3cccc4[nH]cc(c34)C[C@H]21 (stereo partly specified)	< 40

Biological target: T2, Adenosine receptor A2a (Homo sapiens, UniProt P29274)
T2 sequence (P29274 whole entry): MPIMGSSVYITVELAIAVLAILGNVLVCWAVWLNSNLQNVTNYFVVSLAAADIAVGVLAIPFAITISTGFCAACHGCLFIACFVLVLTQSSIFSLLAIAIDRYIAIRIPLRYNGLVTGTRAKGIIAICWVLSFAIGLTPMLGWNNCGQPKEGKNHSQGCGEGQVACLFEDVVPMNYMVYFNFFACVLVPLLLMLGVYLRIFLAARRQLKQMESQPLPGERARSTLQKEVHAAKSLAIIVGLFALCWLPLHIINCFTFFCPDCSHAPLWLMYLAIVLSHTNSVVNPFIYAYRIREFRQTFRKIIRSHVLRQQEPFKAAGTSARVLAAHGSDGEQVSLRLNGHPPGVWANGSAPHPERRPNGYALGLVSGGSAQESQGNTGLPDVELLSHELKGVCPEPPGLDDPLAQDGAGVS
Assay: Agonist activity at adenosine A2A receptor in SH-SY5Y cells assessed as CGS-induced intracellular cAMP production at 50 uM
Assay type: functional, cell-based
Settings: not given
Outline: (§2)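 SH-SY5Y neuroblastoma cells, endogenous A2AR, stably carrying human D2LR. Serum-starved 12-16 h, in HBSS with 50 µM zardaverine for 10 min, then 50 µM ergopeptide, alone or with the A2AR agonist CGS. 35 min total incubation. cAMP by competitive enzyme immunoassay. Three to six determinations, Student's t test.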

Structure (SMILES)	Activity
CN1C[C@H](C(=O)N[C@@H](Cc2ccc([N+](=O)[O-])cc2)C(=O)N[C@@H](Cc2ccc(F)cc2)C(=O)N2CCCC(C(N)=O)C2)C=C2c3cccc4[nH]cc(c34)C[C@H]21 (stereo partly specified)	inactive
CC(C)[C@H](NC(=O)[C@@H]1C=C2c3cccc4[nH]cc(c34)C[C@H]2N(C)C1)C(=O)N[C@@H](Cc1ccc(F)cc1)C(=O)N1CCC[C@H]1C(N)=O	inactive
CN1C[C@H](C(=O)N[C@@H](Cc2ccc([N+](=O)[O-])cc2)C(=O)N[C@@H](CCC2CCCCC2)C(=O)N2CCCC(C(N)=O)C2)C=C2c3cccc4[nH]cc(c34)C[C@H]21 (stereo partly specified)	inactive

Biological target: D(2) dopamine receptor (Homo sapiens) (UniProt P14416)
Sequence (P14416 whole entry): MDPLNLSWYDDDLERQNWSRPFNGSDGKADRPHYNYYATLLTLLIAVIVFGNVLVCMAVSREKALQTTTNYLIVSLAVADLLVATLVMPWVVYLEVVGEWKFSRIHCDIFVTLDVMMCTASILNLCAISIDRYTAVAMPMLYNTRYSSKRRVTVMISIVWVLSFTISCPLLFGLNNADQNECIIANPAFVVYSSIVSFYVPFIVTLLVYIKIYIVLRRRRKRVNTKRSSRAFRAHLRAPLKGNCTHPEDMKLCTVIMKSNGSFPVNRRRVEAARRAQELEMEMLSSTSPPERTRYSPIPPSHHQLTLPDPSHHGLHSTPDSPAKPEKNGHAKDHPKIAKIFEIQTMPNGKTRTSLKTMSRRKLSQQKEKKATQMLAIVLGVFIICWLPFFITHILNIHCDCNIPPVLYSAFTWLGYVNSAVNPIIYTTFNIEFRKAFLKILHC
Assay: Agonist activity at dopamine D2 receptor in SH-SY5Y cells assessed as inhibition of forskolin-activated intracellular cAMP production at 50 uM
Assay type: functional, cell-based
Settings: not given
Outline: (§3)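 SH-SY5Y cells expressing human D2LR, preincubated 5-10 min at 22 °C with 5 µM ZM to block A2AR. Then 50 µM zardaverine, 10 µM forskolin, and 50 µM ergopeptide, with or without 150 nM quinpirole or 50 µM raclopride. 35 min total. cAMP by enzyme immunoassay. Three to six determinations, t test.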

Structure (SMILES)	Activity
CN1C[C@H](C(=O)N[C@@H](Cc2ccc([N+](=O)[O-])cc2)C(=O)N[C@@H](Cc2ccc(F)cc2)C(=O)N2CCCC(C(N)=O)C2)C=C2c3cccc4[nH]cc(c34)C[C@H]21 (stereo partly specified)	Active
CN1C[C@H](C(=O)N[C@@H](Cc2ccc([N+](=O)[O-])cc2)C(=O)N[C@@H](CCC2CCCCC2)C(=O)N2CCCC(C(N)=O)C2)C=C2c3cccc4[nH]cc(c34)C[C@H]21 (stereo partly specified)	Active

Biological target: D(1A) dopamine receptor (Homo sapiens) (UniProt P21728)
Sequence (P21728 whole entry): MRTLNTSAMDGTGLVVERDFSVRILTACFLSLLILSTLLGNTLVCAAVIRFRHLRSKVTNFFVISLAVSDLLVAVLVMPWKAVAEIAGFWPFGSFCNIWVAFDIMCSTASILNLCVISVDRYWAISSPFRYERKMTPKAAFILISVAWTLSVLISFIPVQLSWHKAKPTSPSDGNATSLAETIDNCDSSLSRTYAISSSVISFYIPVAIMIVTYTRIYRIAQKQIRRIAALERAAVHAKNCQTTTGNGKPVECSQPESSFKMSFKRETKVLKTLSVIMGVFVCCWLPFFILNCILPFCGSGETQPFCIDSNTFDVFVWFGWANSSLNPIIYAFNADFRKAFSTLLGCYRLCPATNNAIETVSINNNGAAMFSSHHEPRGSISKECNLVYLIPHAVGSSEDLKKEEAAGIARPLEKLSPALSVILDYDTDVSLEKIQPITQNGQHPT
Assay: Displacement of [3H]SCH 23390 from dopamine D1 receptor in lamb striatum membrane at 50 uM after 1 hr
Assay type: cell membranes
Settings: Ovis aries, target entry is the homologue from another species
Outline: as §1

Structure (SMILES)	Activity [%]
CN1C[C@H](C(=O)N[C@@H](Cc2ccc([N+](=O)[O-])cc2)C(=O)N[C@@H](Cc2ccc(F)cc2)C(=O)N2CCCC(C(N)=O)C2)C=C2c3cccc4[nH]cc(c34)C[C@H]21 (stereo partly specified)	< 40
CC(C)[C@H](NC(=O)[C@@H]1C=C2c3cccc4[nH]cc(c34)C[C@H]2N(C)C1)C(=O)N[C@@H](Cc1ccc(F)cc1)C(=O)N1CCC[C@H]1C(N)=O	< 40
CN1C[C@H](C(=O)N[C@@H](Cc2ccc([N+](=O)[O-])cc2)C(=O)N[C@@H](CCC2CCCCC2)C(=O)N2CCCC(C(N)=O)C2)C=C2c3cccc4[nH]cc(c34)C[C@H]21 (stereo partly specified)	< 40

Biological target: T2, Adenosine receptor A2a
Assay: Displacement of [3H]CGS 21680 from adenosine A2A receptor in lamb striatum membrane at 50 uM after 2 hrs
Assay type: cell membranes
Settings: Ovis aries, target entry is the homologue from another species
Outline: as §1

Structure (SMILES)	Activity [%]
CN1C[C@H](C(=O)N[C@@H](Cc2ccc([N+](=O)[O-])cc2)C(=O)N[C@@H](Cc2ccc(F)cc2)C(=O)N2CCCC(C(N)=O)C2)C=C2c3cccc4[nH]cc(c34)C[C@H]21 (stereo partly specified)	< 40
CC(C)[C@H](NC(=O)[C@@H]1C=C2c3cccc4[nH]cc(c34)C[C@H]2N(C)C1)C(=O)N[C@@H](Cc1ccc(F)cc1)C(=O)N1CCC[C@H]1C(N)=O	< 40
CN1C[C@H](C(=O)N[C@@H](Cc2ccc([N+](=O)[O-])cc2)C(=O)N[C@@H](CCC2CCCCC2)C(=O)N2CCCC(C(N)=O)C2)C=C2c3cccc4[nH]cc(c34)C[C@H]21 (stereo partly specified)	< 40

Biological target: D(2) dopamine receptor (Homo sapiens) (UniProt P14416)
Assay: Displacement of [3H]YM 09151-2 from dopamine D2 receptor in lamb striatum membrane at 50 uM after 2 hrs
Assay type: cell membranes
Settings: Ovis aries, target entry is the homologue from another species
Outline: as §1

Structure (SMILES)	Activity [%]
CN1C[C@H](C(=O)N[C@@H](Cc2ccc([N+](=O)[O-])cc2)C(=O)N[C@@H](Cc2ccc(F)cc2)C(=O)N2CCCC(C(N)=O)C2)C=C2c3cccc4[nH]cc(c34)C[C@H]21 (stereo partly specified)	< 40
CC(C)[C@H](NC(=O)[C@@H]1C=C2c3cccc4[nH]cc(c34)C[C@H]2N(C)C1)C(=O)N[C@@H](Cc1ccc(F)cc1)C(=O)N1CCC[C@H]1C(N)=O	< 40
CN1C[C@H](C(=O)N[C@@H](Cc2ccc([N+](=O)[O-])cc2)C(=O)N[C@@H](CCC2CCCCC2)C(=O)N2CCCC(C(N)=O)C2)C=C2c3cccc4[nH]cc(c34)C[C@H]21 (stereo partly specified)	< 40

Biological target: D(1A) dopamine receptor (Homo sapiens) (UniProt P21728)
Assay: Antagonist activity at dopamine D1 receptor transfected in mouse L(tk-) cells assessed as inhibition of SKF-induced stimulation of forskolin-induced cAMP levels
Assay type: functional, cell-based
Settings: not given
Outline: (§4)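 Mouse Ltk- fibroblasts cotransfected with human A1R and D1R, serum-starved 12-16 h. In HBSS with 50 µM zardaverine, then 50 µM ergopeptide, with or without 20 nM SKF or 50 µM SCH. 35 min total incubation. cAMP by competitive enzyme immunoassay. Three to six determinations, t test.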

Structure (SMILES)	Activity
CN1C[C@H](C(=O)N[C@@H](Cc2ccc([N+](=O)[O-])cc2)C(=O)N[C@@H](Cc2ccc(F)cc2)C(=O)N2CCCC(C(N)=O)C2)C=C2c3cccc4[nH]cc(c34)C[C@H]21 (stereo partly specified)	inactive
CC(C)[C@H](NC(=O)[C@@H]1C=C2c3cccc4[nH]cc(c34)C[C@H]2N(C)C1)C(=O)N[C@@H](Cc1ccc(F)cc1)C(=O)N1CCC[C@H]1C(N)=O	inactive
CN1C[C@H](C(=O)N[C@@H](Cc2ccc([N+](=O)[O-])cc2)C(=O)N[C@@H](CCC2CCCCC2)C(=O)N2CCCC(C(N)=O)C2)C=C2c3cccc4[nH]cc(c34)C[C@H]21 (stereo partly specified)	inactive

Biological target: T1, Adenosine receptor A1 (Homo sapiens)
Assay: Agonist activity at adenosine A1 receptor transfected in mouse L(tk-) cells assessed as decrease in forskolin-induced cAMP levels
Assay type: functional, cell-based
Settings: not given
Outline: (§5)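 Mouse Ltk- fibroblasts cotransfected with human A1R and D1R, preincubated 5-10 min at 22 °C with 50 µM SCH to block D1R. Then 50 µM zardaverine, 10 µM forskolin, and 50 µM ergopeptide, with or without 20 nM R-PIA or 50 µM DPCPX. 35 min total. cAMP by enzyme immunoassay. Three to six determinations.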

Structure (SMILES)	Activity
CN1C[C@H](C(=O)N[C@@H](Cc2ccc([N+](=O)[O-])cc2)C(=O)N[C@@H](Cc2ccc(F)cc2)C(=O)N2CCCC(C(N)=O)C2)C=C2c3cccc4[nH]cc(c34)C[C@H]21 (stereo partly specified)	inactive
CC(C)[C@H](NC(=O)[C@@H]1C=C2c3cccc4[nH]cc(c34)C[C@H]2N(C)C1)C(=O)N[C@@H](Cc1ccc(F)cc1)C(=O)N1CCC[C@H]1C(N)=O	inactive
CN1C[C@H](C(=O)N[C@@H](Cc2ccc([N+](=O)[O-])cc2)C(=O)N[C@@H](CCC2CCCCC2)C(=O)N2CCCC(C(N)=O)C2)C=C2c3cccc4[nH]cc(c34)C[C@H]21 (stereo partly specified)	inactive

Biological target: T2, Adenosine receptor A2a
Assay: Antagonist activity at adenosine A2A receptor in SH-SY5Y cells assessed as CGS-induced intracellular cAMP production at 50 uM
Assay type: functional, cell-based
Settings: not given
Outline: as §2

Structure (SMILES)	Activity
CN1C[C@H](C(=O)N[C@@H](Cc2ccc([N+](=O)[O-])cc2)C(=O)N[C@@H](Cc2ccc(F)cc2)C(=O)N2CCCC(C(N)=O)C2)C=C2c3cccc4[nH]cc(c34)C[C@H]21 (stereo partly specified)	Active

Biological target: D(2) dopamine receptor (Homo sapiens) (UniProt P14416)
Assay: Antagonist activity at dopamine D2 receptor in SH-SY5Y cells assessed as effect on forskolin-activated intracellular cAMP production at 50 uM
Assay type: functional, cell-based
Settings: not given
Outline: as §3

Structure (SMILES)	Activity
CC(C)[C@H](NC(=O)[C@@H]1C=C2c3cccc4[nH]cc(c34)C[C@H]2N(C)C1)C(=O)N[C@@H](Cc1ccc(F)cc1)C(=O)N1CCC[C@H]1C(N)=O	Active

Biological target: D(1A) dopamine receptor (Homo sapiens) (UniProt P21728)
Assay: Agonist activity at dopamine D1 receptor transfected in mouse L(tk-) cells assessed as stimulation of cAMP levels
Assay type: functional, cell-based
Settings: not given
Outline: as §4

Structure (SMILES)	Activity
CN1C[C@H](C(=O)N[C@@H](Cc2ccc([N+](=O)[O-])cc2)C(=O)N[C@@H](Cc2ccc(F)cc2)C(=O)N2CCCC(C(N)=O)C2)C=C2c3cccc4[nH]cc(c34)C[C@H]21 (stereo partly specified)	Active
CC(C)[C@H](NC(=O)[C@@H]1C=C2c3cccc4[nH]cc(c34)C[C@H]2N(C)C1)C(=O)N[C@@H](Cc1ccc(F)cc1)C(=O)N1CCC[C@H]1C(N)=O	Active
CN1C[C@H](C(=O)N[C@@H](Cc2ccc([N+](=O)[O-])cc2)C(=O)N[C@@H](CCC2CCCCC2)C(=O)N2CCCC(C(N)=O)C2)C=C2c3cccc4[nH]cc(c34)C[C@H]21 (stereo partly specified)	Active

Biological target: T1, Adenosine receptor A1 (Homo sapiens)
Assay: Antagonist activity at adenosine A1 receptor transfected in mouse L(tk-) cells assessed as inhibition of R-PIA-induced decrease in forskolin-induced cAMP levels
Assay type: functional, cell-based
Settings: not given
Outline: as §5

Structure (SMILES)	Activity
CN1C[C@H](C(=O)N[C@@H](Cc2ccc([N+](=O)[O-])cc2)C(=O)N[C@@H](Cc2ccc(F)cc2)C(=O)N2CCCC(C(N)=O)C2)C=C2c3cccc4[nH]cc(c34)C[C@H]21 (stereo partly specified)	Active
CC(C)[C@H](NC(=O)[C@@H]1C=C2c3cccc4[nH]cc(c34)C[C@H]2N(C)C1)C(=O)N[C@@H](Cc1ccc(F)cc1)C(=O)N1CCC[C@H]1C(N)=O	Active
CN1C[C@H](C(=O)N[C@@H](Cc2ccc([N+](=O)[O-])cc2)C(=O)N[C@@H](CCC2CCCCC2)C(=O)N2CCCC(C(N)=O)C2)C=C2c3cccc4[nH]cc(c34)C[C@H]21 (stereo partly specified)	Active
